Source: article PMC6598175 (ACS Central Science, 2019)

How the values were obtained:
ASPACDRAFT_127619 = target: T1, ASPACDRAFT_127619 (Aspergillus aculeatus, UniProt A0A1L9WG58); assay: Competitive ABP labeling by 8 against substrates, recombinant enzyme; assay type: binding, A. aculeatus
T1 sequence (A0A1L9WG58 23-338): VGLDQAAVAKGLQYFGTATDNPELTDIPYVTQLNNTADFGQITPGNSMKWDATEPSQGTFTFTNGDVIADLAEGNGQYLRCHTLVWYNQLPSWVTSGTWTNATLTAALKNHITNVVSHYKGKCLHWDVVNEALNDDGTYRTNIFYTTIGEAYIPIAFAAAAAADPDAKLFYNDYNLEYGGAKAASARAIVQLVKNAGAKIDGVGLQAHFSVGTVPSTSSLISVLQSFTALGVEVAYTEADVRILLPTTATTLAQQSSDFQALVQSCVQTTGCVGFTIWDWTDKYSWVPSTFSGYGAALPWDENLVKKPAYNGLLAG
How it was run: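 Labeling of recombinant GH10 xylanase used 100 nM xylobiose Cy5 ABP for 10 min at room temperature, with competing substrates (e.g. polysaccharides) added. Loss of in-gel fluorescence with competitor concentration gave IC50. Assays were also repeated at 20 min, 37 °C, 1 μM ABP. Three or four technical replicates.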

[1] = target: ∼30 kDa band (XlnC, β-xylanase) (Aspergillus niger, UniProt C5J411); assay: ABP labeling of secretomes and competition by inhibitors; assay type: binding, A. niger; conditions: xylan-induced secretome preincubated with competitor, then ABP 8
How it was run: (§1)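 A. niger N402 was grown in minimal medium with 50 mM (0.75% w/v) xylose or 1% w/v beechwood xylan as sole carbon source. Secretomes were sampled at days 1–9, brought to pH 4.5 with phosphate/citrate buffer and labeled unconcentrated with Cy5 ABPs. In competition runs, secretome was preincubated with competitor (e.g. 100 μM aziridine) before ABP. Bands were read by SDS-PAGE fluorescence scan.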

[2] = target: T2, ∼130 kDa band (XlnD, β-xylosidase) (Aspergillus niger, UniProt O00089); assay: as above; assay type: binding, A. niger
T2 sequence (O00089 27-804): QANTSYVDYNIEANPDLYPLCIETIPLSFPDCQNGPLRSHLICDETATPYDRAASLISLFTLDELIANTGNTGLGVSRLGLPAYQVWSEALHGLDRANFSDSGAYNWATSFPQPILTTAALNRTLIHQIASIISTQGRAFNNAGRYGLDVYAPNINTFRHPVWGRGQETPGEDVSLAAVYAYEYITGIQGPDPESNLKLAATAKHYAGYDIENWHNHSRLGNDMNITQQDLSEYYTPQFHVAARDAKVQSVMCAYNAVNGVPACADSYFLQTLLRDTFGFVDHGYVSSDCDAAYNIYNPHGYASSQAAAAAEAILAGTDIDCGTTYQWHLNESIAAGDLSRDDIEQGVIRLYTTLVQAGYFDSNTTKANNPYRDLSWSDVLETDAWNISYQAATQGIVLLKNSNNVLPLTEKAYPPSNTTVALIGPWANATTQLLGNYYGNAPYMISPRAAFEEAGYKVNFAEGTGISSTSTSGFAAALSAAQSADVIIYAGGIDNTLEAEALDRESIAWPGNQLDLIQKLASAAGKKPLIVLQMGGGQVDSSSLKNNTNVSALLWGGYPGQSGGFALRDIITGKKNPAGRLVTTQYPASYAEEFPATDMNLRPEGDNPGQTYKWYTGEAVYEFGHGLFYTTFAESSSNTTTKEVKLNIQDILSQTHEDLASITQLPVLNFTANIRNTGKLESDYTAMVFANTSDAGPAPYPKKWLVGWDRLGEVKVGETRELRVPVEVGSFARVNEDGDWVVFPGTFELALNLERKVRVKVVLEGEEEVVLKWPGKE
How it was run: as §1

Cc1cc(=O)oc2cc(O[C@@H]3OC[C@@H](O[C@@H]4OC[C@@H](O)[C@H](O)[C@H]4O)[C@H](O)[C@H]3O)ccc12 [4MU-β-D-xylobioside]
IC50 (ASPACDRAFT_127619): 204 µM

OC[C@@H]1[C@@H](O)[C@H](O)[C@@H](O)[C@@H]2O[C@H]12 [Compound 22, cyclophellitol]
competition of ∼30 kDa band labeling by 8 [1]: No labeling inhibition | competition of ∼130 kDa band labeling by 8 ([2]; xylan-induced secretome preincubated with competitor, then ABP 8): No labeling inhibition

OC[C@@H]1[C@@H](O)[C@H](O)[C@@H](O)[C@@H]2N[C@H]12 [Compound 23, cyclophellitol aziridine]
competition of ∼130 kDa band labeling by 8 ([2]; preincubation with 100 μM competitor): some loss of intensity
